Experimental findings from ChEMBL document CHEMBL1147503, “Syntheses and structure-activity relationship studies of piperidine-substituted quinolones as nonpeptide gonadotropin releasing hormone antagonists” (Bioorg Med Chem Lett, 2004) are described below.

Data set [1] has as its target T1, Gonadotropin-releasing hormone receptor (Rattus norvegicus) (UniProt P30969).
T1 sequence (whole entry): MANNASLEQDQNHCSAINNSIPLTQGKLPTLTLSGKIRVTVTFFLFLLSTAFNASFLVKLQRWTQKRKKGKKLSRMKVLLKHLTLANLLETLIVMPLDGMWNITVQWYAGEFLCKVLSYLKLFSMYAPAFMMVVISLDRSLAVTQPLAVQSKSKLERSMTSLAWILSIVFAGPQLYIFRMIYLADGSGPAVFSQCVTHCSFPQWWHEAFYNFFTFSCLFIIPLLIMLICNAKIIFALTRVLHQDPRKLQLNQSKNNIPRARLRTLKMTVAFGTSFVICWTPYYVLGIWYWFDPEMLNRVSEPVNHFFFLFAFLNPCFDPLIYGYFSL
Briefly: Inhibitory activity against binding of rat Gonadotropin-releasing hormone receptor using [125I]buserelin at 10 uM.

The target in data set [2] is T2, Gonadotropin-releasing hormone receptor (Rattus norvegicus, UniProt P30969).
T2 sequence (P30969 whole entry): T1 sequence (whole entry)
As to the kind of experiment: Inhibitory concentration against binding of rat Gonadotropin-releasing hormone receptor using [125I]buserelin.

A short description of data set [3]: Clearance rate in dog. Type of data set: ADME, organism-based, Canis lupus familiaris. Particulars: in vivo, read-out: Clearance rate.
In data set [4] the test system is CHO. As to the kind of experiment: In vitro inhibitory concentration against GnRH-stimulated phosphatidyl inositol hydrolysis by cloned chinese hamster ovary cells stably expressing human GnRH receptor. Type of data set: functional, cell-based. Particulars: Cricetulus griseus.
The nature of data set [5]: Oral bioavailability in dog. Type of data set: ADME, organism-based, Canis lupus familiaris. Particulars: in vivo.
Data set [6] concerns the target T3, Gonadotropin-releasing hormone receptor (Homo sapiens, UniProt P30968).
T3 sequence (P30968 whole entry): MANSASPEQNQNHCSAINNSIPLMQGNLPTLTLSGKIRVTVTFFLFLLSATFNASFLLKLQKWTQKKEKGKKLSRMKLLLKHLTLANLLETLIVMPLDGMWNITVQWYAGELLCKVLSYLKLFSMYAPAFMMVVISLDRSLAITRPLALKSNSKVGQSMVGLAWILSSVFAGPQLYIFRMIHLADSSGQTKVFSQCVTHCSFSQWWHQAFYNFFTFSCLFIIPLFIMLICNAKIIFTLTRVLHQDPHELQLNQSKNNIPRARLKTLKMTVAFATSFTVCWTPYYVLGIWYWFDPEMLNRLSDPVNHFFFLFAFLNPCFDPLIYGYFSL
Briefly: Inhibitory concentration against binding of [125I]buserelin to human Gonadotropin-releasing hormone receptor. In a few lines:
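Competitive displacement of the GnRH receptor agonist radioligand [125I]buserelin from the human GnRH receptor, with 0.1% BSA present in the binding assay.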

As for `Cc1cc(C)cc(-c2c(O)nc3cc(Cl)c([N+](=O)[O-])cc3c2OCCc2ccccn2)c1`, in data set [1], the inhibition (usually the drop in the measured response relative to a control, in per cent) came to 86%. On the same count and under the same terms, in the case of `Cc1cc(C)cc(-c2c(O)nc3cc(Cl)c([N+](=O)[O-])cc3c2OCCC2CCc3ccccc3N2)c1` (stereo not given) it was 85%.

In the case of `Cc1cc(C)cc(-c2c(OCC[C@@H]3CCC[C@H](CCCc4ccccc4)N3)c3cc([N+](=O)[O-])c(Cl)cc3[nH]c2=O)c1`, in data set [2], the IC50 (as a rule, the midpoint of a concentration-inhibition curve) was determined as 0.4 µM.

Turning to `Cc1cc(-c2c(O)nc3cc(Cl)c(C(=O)Nc4ccncn4)cc3c2OCC[C@@H]2CCCCN2)cc(C)c1C`, in data set [3], the clearance (usually the rate of elimination divided by the concentration) was found to be 2.21 L/h/kg. In data set [4], this compound had an IC50 of 0.0022 µM. Also, the bioavailability – broadly, dose-corrected exposure relative to a reference, in per cent – in data set [5] was determined as 4.4%. For the compound `Cc1cc(-c2c(OCC[C@@H]3CCCC(C(F)(F)F)N3)c3cc(C(=O)Nc4ccncn4)c(Cl)cc3[nH]c2=O)cc(C)c1C` (stereo not given in full), the clearance in data set [3] was 1.3 L/h/kg. Further, the IC50 in data set [6] was 0.002 µM; in data set [4] it was 0.018 µM. In data set [5], the bioavailability was found to be 14.6%. Compound `Cc1cc(C)cc(-c2c(O)nc3cc(Cl)c([N+](=O)[O-])cc3c2OCC[C@@H]2CCC[C@H](C)N2)c1` displayed a half-maximal inhibitory concentration (IC50) in data set [2] of 0.015 µM. Consider `Cc1cc(-c2c(OCC[C@@H]3CCC[C@H](C)N3)c3cc(C(=O)Nc4ccncn4)c(Cl)cc3[nH]c2=O)cc(C)c1C`, for which the IC50 was determined as 0.0006 µM in data set [6] and 0.0098 µM in data set [4]. Take `CCC1CCC[C@@H](CCOc2c(-c3cc(C)cc(C)c3)c(=O)[nH]c3cc(Cl)c(C(=O)Nc4ccncn4)cc23)N1` (stereo not given in full): the 50% inhibitory concentration (IC50) in data set [6] came to 0.0057 µM.

Regarding `CC[C@H]1CCC[C@@H](CCOc2c(-c3cc(C)cc(C)c3)c(O)nc3cc(Cl)c([N+](=O)[O-])cc23)N1`, the IC50 in data set [2] came out at 0.018 µM. Compound `Cc1cc(C)cc(-c2c(O)nc3cc(Cl)c([N+](=O)[O-])cc3c2OCC[C@@H]2Cc3ccccc3CN2)c1` displayed an IC50 in data set [2] of 0.07 µM.

In data set [2], `Cc1cc(C)cc(-c2c(OCCC3NCCc4ccccc43)c3cc([N+](=O)[O-])c(Cl)cc3[nH]c2=O)c1` (stereo not given) yielded an IC50 of 0.75 µM.

In data set [2], `Cc1cc(C)cc(-c2c(O)nc3cc(Cl)c([N+](=O)[O-])cc3c2OCCC2NCCCC2C)c1` (stereo not given) displayed an IC50 of 0.045 µM. On to `Cc1cc(C)cc(-c2c(OCCC3CCC(C)CN3)c3cc([N+](=O)[O-])c(Cl)cc3[nH]c2=O)c1` (stereo not given), for which the IC50 in data set [2] was determined as 0.063 µM. In data set [2], `Cc1cc(C)cc(-c2c(O)nc3cc(Cl)c([N+](=O)[O-])cc3c2OCCC2CCCCN2)c1` (single isomer, unassigned) registered an IC50 of 0.01 µM. This IC50 lies about 6.3-fold lower than the previous one. `Cc1cc(C)cc(-c2c(OCC[C@@H]3CCC[C@H](C)N3)c3cc(C(=O)Nc4ccncn4)c(Cl)cc3[nH]c2=O)c1`: the results for the IC50 in data set [6] and in data set [4] were 0.0005 µM and 0.0087 µM, respectively.

In the case of `Cc1cc(C)cc(-c2c(OCC[C@@H]3CCC[C@@H](C)N3)c3cc(C(=O)Nc4ccncn4)c(Cl)cc3[nH]c2=O)c1`, the half-maximal inhibitory concentration (IC50) in data set [6] was 0.0005 µM; in data set [4], 0.0115 µM.

`Cc1cc(C)cc(-c2c(O)nc3cc(Cl)c(C(=O)Nc4ccncn4)cc3c2OCC[C@@H]2CCCCN2)c1`: half-maximal inhibition in data set [4] (IC50) was put at 0.005 µM.
